IC50, inhibition and Activity data for eight molecules are collected here from ChEMBL document CHEMBL1212730, “Augmented photoswitching modulates immune signaling” (Nat Chem Biol, 2009).

Assay [1] deals with T1, Protein phosphatase 3 catalytic subunit alpha (Homo sapiens, UniProt Q08209). Briefly: Inhibition of calcineurin-mediated NFAT activation in human Jurkat cells by luciferase reporter gene assay. The format is cell-based. Summed up: (§1)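 Cells were pretreated with non-irradiated compound, then either kept dark or irradiated at 740 nm for 1 h before PMA/ionomycin stimulation. Luciferase was read in lysed cells. Data are means ± s.d.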

For assay [2], the target named is T1, Protein phosphatase 3 catalytic subunit alpha. The experiment in a line: Inhibition of calcineurin-mediated NFAT activation in human Jurkat cells measured after 45 min of irradiation with 740 nm light by luciferase reporter gene assay. Type of assay: cell-based.
Assay [3] concerns the target T2, Peptidyl-prolyl cis-trans isomerase A (Homo sapiens, UniProt P62937). Briefly: Inhibition of PPIase activity of cyclophilin 18 by protease coupled assay.
Target sequence in this assay (P62937 whole entry): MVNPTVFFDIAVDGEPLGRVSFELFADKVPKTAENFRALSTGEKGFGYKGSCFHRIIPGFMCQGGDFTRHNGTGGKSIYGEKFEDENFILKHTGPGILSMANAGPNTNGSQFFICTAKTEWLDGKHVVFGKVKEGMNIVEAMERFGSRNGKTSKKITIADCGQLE
The target of assay [4] is T2, Peptidyl-prolyl cis-trans isomerase A. The experiment in a line: Binding affinity to cyclophilin 18 assessed as reduction in calcineurin activity by protease coupled assay. The gist of the method:
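Cyp18 PPIase activity measured by a chymotrypsin-coupled protease assay with Suc-Ala-Phe-Pro-Phe-NH-Np as substrate at 7 °C. Cyp18 was 2.5 nM. Compound was tested non-irradiated, irradiated at 740 nm for 45 min, or irradiated and then kept dark overnight, with DMSO as control. Data are means ± s.d.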
Target sequence in this assay (P62937 whole entry): as above

For assay [5] the target is unchanged. The note with it: 10 uM.
Target sequence in this assay (P62937 whole entry, looked up): as the sequence (P62937 whole entry) above
For assay [6], the system named is PBMC. The experiment in a line: Immunosuppressive activity in human PBMC assessed as decrease in PMA/ionomycin-induced IL-2 production measured at 4 hrs interval by flow cytometry. The format is functional, cell-based.
Assay [7] addresses T1, Protein phosphatase 3 catalytic subunit alpha. Briefly: Inhibition of calcineurin-mediated streptavidin-coupled NFAT activation in human Jurkat cells by luciferase reporter gene assay. The format is cell-based. The gist of the method:
as §1

Assay [8] shares this target. Briefly: Inhibition of calcineurin-mediated streptavidin-coupled NFAT activation in human Jurkat cells measured after 45 min of irradiation with 740 nm light by luciferase reporter gene assay. The format is cell-based.
Assay [9] concerns PBMC. Briefly: Immunosuppressive activity in streptavidin-stimulated human PBMC assessed as decrease in PMA/ionomycin-induced IL-2 production measured at 4 hrs interval post irradiation of 45 mins with 740 nm light by flow cytometry. Type of assay: functional, cell-based.
The subject of assay [10] is PBMC. Briefly: Immunosuppressive activity in human PBMC assessed as decrease in PMA/ionomycin-induced IL-2 production measured at 4 hrs interval post irradiation of 45 mins with 740 nm light by flow cytometry. Type of assay: functional, cell-based.
The subject of assay [11] is PBMC. Briefly: Immunosuppressive activity in streptavidin-stimulated human PBMC assessed as decrease in PMA/ionomycin-induced IL-2 production measured at 4 hrs interval by flow cytometry. The format is functional, cell-based.
Assay [12] has as its target T2, Peptidyl-prolyl cis-trans isomerase A. The note with it: Blood, 50 to 200 nM.
Target sequence in this assay (P62937 whole entry, looked up): as the sequence (P62937 whole entry) above
The target is the same in assay [13]. The note with it: Blood, 50 to 200 nM. This is another data set of the same source.
Target sequence in this assay (P62937 whole entry, looked up): as the sequence (P62937 whole entry) above
The target is the same in assay [14]. Briefly: Binding affinity to cyclophilin 18 assessed as reduction in [33P]phosphatase activity of calcineurin by protease coupled assay. Summed up:
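Calcineurin phosphatase activity measured at 30 °C with 33P-labeled phosphocasein. CaN was 3.5 nM, with Cyp18 at the desired concentrations and 10 µM compound, either irradiated at 740 nm for 45 min or non-irradiated, with or without streptavidin. The inhibitor concentration refers to the Cyp18–compound complex. Data are means ± s.d.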
Target sequence in this assay (P62937 whole entry): as above

The target is the same in assay [15]. The experiment in a line: Binding affinity to streptavidin-coupled biotin-labeled cyclophilin 18 assessed as reduction in [33P] phosphatase activity of calcineurin by protease coupled assay.
Target sequence in this assay (P62937 whole entry): as above
Assay [16] shares this target. Conditions: Blood, Lysate, 50 to 200 nM.
Target sequence in this assay (P62937 whole entry, looked up): as the sequence (P62937 whole entry) above
Assay [17] has the same target. Conditions: 200 nM.
Target sequence in this assay (P62937 whole entry, looked up): as the sequence (P62937 whole entry) above
Assay [18] has the same target. Briefly: Binding affinity to cyclophilin 18 by protease coupled assay.
Target sequence in this assay (P62937 whole entry): as above

pIC50: −log10 of the molar value. The source made the active and inactive calls. The calls are words filed in the database; no cut-off is given here.

For `C/C=C/C[C@@H](C)[C@@H](O)[C@H]1C(=O)N[C@@H](CC)C(=O)N(C)CC(=O)N(C)[C@@H](CC(C)C)C(=O)N[C@@H](C(C)C)C(=O)N(C)[C@@H](CC(C)C)C(=O)N[C@@H](C)C(=O)N[C@H](COCC(=O)Nc2ccc(N=Nc3ccccc3)cc2)C(=O)N(C)[C@@H](CC(C)C)C(=O)N(C)[C@@H](CC(C)C)C(=O)N(C)[C@@H](C(C)C)C(=O)N1C`, the pIC50 in assay [1] is 7.12; in [2], 7.31.

For the molecule `C/C=C/C[C@@H](C)[C@@H](O)[C@H]1C(=O)N[C@@H](CC)C(=O)N(C)CC(=O)N(C)[C@@H](CC(C)C)C(=O)N[C@@H](C(C)C)C(=O)N(C)[C@@H](CC(C)C)C(=O)N[C@@H](C)C(=O)N[C@H](COCC(=O)Nc2ccc(/N=N/c3ccc(NC(=O)COC[C@H]4NC(=O)[C@H](C)NC(=O)[C@H](CC(C)C)N(C)C(=O)[C@H](C(C)C)NC(=O)[C@H](CC(C)C)N(C)C(=O)CN(C)C(=O)[C@H](CC)NC(=O)[C@H]([C@H](O)[C@H](C)C/C=C/C)N(C)C(=O)[C@H](C(C)C)N(C)C(=O)[C@H](CC(C)C)N(C)C(=O)[C@H](CC(C)C)N(C)C4=O)cc3)cc2)C(=O)N(C)[C@@H](CC(C)C)C(=O)N(C)[C@@H](CC(C)C)C(=O)N(C)[C@@H](C(C)C)C(=O)N1C`, the pIC50 in assay [3] was 6.69; in [1], 6.45; in [4], 6.31; in assay [2], 6.85. Besides, in [5], the inhibition turned out to be 30%.

Regarding `C/C=C/C[C@@H](C)[C@@H](O)[C@H]1C(=O)N[C@@H](CC)C(=O)N(C)CC(=O)N(C)[C@@H](CC(C)C)C(=O)N[C@@H](C(C)C)C(=O)N(C)[C@@H](CC(C)C)C(=O)N[C@@H](C)C(=O)N[C@H](COCC(=O)Nc2ccc(N=Nc3ccc(NC(=O)CCCC[C@@H]4SC[C@@H]5NC(=O)N[C@@H]54)cc3)cc2)C(=O)N(C)[C@@H](CC(C)C)C(=O)N(C)[C@@H](CC(C)C)C(=O)N(C)[C@@H](C(C)C)C(=O)N1C`, the result with PBMC [6], in the assay with PBMC [9] and with PBMC [10] was Active. The pIC50 in assay [7] was 4.79; in assay [1] it was 6.87; in assay [8], 5.85; in [2] it was 7.05. Further, the result with PBMC [11] was inactive.

On to `C/C=C/C[C@@H](C)[C@@H](O)[C@H]1C(=O)N[C@@H](CC)C(=O)N(C)CC(=O)N(C)[C@@H](CC(C)C)C(=O)N[C@@H](C(C)C)C(=O)N(C)[C@@H](CC(C)C)C(=O)N[C@@H](C)C(=O)N[C@H](COCC(=O)Nc2ccc(/N=N\c3ccc(NC(=O)CCCC[C@@H]4SC[C@@H]5NC(=O)N[C@@H]54)cc3)cc2)C(=O)N(C)[C@@H](CC(C)C)C(=O)N(C)[C@@H](CC(C)C)C(=O)N(C)[C@@H](C(C)C)C(=O)N1C`, for which the inhibition result in [12] and in assay [13] was “Active” in each case. The pIC50 in assay [14] was 6.02.

As for `C/C=C/C[C@@H](C)[C@@H](O)[C@H]1C(=O)N[C@@H](CC)C(=O)N(C)CC(=O)N(C)[C@@H](CC(C)C)C(=O)N[C@@H](C(C)C)C(=O)N(C)[C@@H](CC(C)C)C(=O)N[C@@H](C)C(=O)N[C@H](COCC(=O)Nc2ccc(/N=N/c3ccccc3)cc2)C(=O)N(C)[C@@H](CC(C)C)C(=O)N(C)[C@@H](CC(C)C)C(=O)N(C)[C@@H](C(C)C)C(=O)N1C`, the pIC50 was 8.32 in assay [3] and 6.64 in assay [15].

Regarding `C/C=C/C[C@@H](C)[C@@H](O)[C@H]1C(=O)N[C@@H](CC)C(=O)N(C)CC(=O)N(C)[C@@H](CC(C)C)C(=O)N[C@@H](C(C)C)C(=O)N(C)[C@@H](CC(C)C)C(=O)N[C@@H](C)C(=O)N[C@H](COCC(=O)Nc2ccc(/N=N/c3ccc(NC(=O)CCCC[C@@H]4SC[C@@H]5NC(=O)N[C@@H]54)cc3)cc2)C(=O)N(C)[C@@H](CC(C)C)C(=O)N(C)[C@@H](CC(C)C)C(=O)N(C)[C@@H](C(C)C)C(=O)N1C`, the inhibition result in assay [12], in assay [13] and in assay [16] was “Active” throughout. Moreover, the inhibition in [5] amounted to 30%.

For the molecule `C/C=C/C[C@@H](C)[C@@H](O)[C@H]1C(=O)N[C@@H](CC)C(=O)N(C)CC(=O)N(C)[C@@H](CC(C)C)C(=O)N[C@@H](C(C)C)C(=O)N(C)[C@@H](CC(C)C)C(=O)N[C@@H](C)C(=O)N[C@H](COCC(=O)Nc2ccc(/N=N\c3ccc(NC(=O)COC[C@H]4NC(=O)[C@H](C)NC(=O)[C@H](CC(C)C)N(C)C(=O)[C@H](C(C)C)NC(=O)[C@H](CC(C)C)N(C)C(=O)CN(C)C(=O)[C@H](CC)NC(=O)[C@H]([C@H](O)[C@H](C)C/C=C/C)N(C)C(=O)[C@H](C(C)C)N(C)C(=O)[C@H](CC(C)C)N(C)C(=O)[C@H](CC(C)C)N(C)C4=O)cc3)cc2)C(=O)N(C)[C@@H](CC(C)C)C(=O)N(C)[C@@H](CC(C)C)C(=O)N(C)[C@@H](C(C)C)C(=O)N1C`, the pIC50 in assay [3] is 7.52; in [4] it was 6.58. Further, in assay [17], the inhibition result is “Active”.

As to `C/C=C/C[C@@H](C)[C@@H](O)[C@H]1C(=O)N[C@@H](CC)C(=O)N(C)CC(=O)N(C)[C@@H](CC(C)C)C(=O)N[C@@H](C(C)C)C(=O)N(C)[C@@H](CC(C)C)C(=O)N[C@@H](C)C(=O)N[C@H](COCC(=O)Nc2ccc(/N=N\c3ccccc3)cc2)C(=O)N(C)[C@@H](CC(C)C)C(=O)N(C)[C@@H](CC(C)C)C(=O)N(C)[C@@H](C(C)C)C(=O)N1C`, the pIC50 in assay [3] was 8.55; in assay [18] it was 6.83.
